In PubChem BioAssay AID2237 (Johns Hopkins Ion Channel Center, 2010):
The whole screen tested about 310,000 compounds, of which about 1,500 (0.48%) were called active.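 The calls were made as follows: active = B-score above 5 SD of library B-scores, and initial fluorescence ratio not above library mean plus 5 SD; inactive = the rest.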 The full list was thinned out, with actives kept by preference.

Each compound was assayed against Short transient receptor potential channel 4 (Mus musculus) (UniProt Q9QUQ5) (assay: activators of mouse TRPC4 channel, primary screen, Fluo4 calcium, HEK293 TRPC4beta/mu-opioid cells (AID 2237;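 as to B-score: positive B-score marks a calcium rise read as TRPC4 activation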)). Conditions: Fluo4 calcium fluorescence, at 10 µM; stronger effect = higher value.
Sequence of Short transient receptor potential channel 4 (Mus musculus) (Q9QUQ5 whole entry, looked up): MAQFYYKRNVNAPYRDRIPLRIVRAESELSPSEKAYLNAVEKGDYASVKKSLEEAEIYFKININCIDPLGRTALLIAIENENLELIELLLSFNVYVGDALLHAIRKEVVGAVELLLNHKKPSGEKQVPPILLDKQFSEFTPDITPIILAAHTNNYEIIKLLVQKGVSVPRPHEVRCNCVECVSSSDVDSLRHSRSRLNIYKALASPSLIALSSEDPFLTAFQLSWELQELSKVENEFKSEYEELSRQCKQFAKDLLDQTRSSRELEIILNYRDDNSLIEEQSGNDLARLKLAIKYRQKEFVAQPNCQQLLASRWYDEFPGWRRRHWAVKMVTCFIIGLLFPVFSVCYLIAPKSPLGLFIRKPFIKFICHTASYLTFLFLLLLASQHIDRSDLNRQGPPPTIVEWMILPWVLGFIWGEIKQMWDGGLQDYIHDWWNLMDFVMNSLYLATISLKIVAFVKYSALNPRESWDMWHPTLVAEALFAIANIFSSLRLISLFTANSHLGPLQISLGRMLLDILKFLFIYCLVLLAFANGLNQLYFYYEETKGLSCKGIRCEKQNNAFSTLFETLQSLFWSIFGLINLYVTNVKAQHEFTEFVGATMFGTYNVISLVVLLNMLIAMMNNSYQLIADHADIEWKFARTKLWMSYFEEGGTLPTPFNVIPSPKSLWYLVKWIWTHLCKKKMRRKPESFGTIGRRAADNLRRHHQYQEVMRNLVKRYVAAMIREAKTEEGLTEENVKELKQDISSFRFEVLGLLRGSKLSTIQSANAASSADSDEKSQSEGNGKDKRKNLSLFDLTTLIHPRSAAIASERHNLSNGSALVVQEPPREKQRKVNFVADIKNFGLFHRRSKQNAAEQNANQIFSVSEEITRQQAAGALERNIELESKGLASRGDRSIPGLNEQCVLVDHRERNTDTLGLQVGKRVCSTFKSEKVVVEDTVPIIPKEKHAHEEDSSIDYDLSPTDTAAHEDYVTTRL
Summary of the method: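 system = HEK293 cells stably co-expressing mouse TRPC4beta and mu-opioid receptor | schedule = Fluo4 dye loading 45 min at room temperature, 110 s recording | measure = B-scored integrated calcium fluorescence ratio | signal = Fluo4 calcium-sensitive dye fluorescence, kinetic, 1 Hz baseline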

| Compound | B-score |
| --- | --- |
| COc1ccccc1/C=N/N1CCN(Cc2ccccc2Cl)CC1 | inactive |
| COC(=O)[C@H]1Cc2cnoc2C[C@]1(C)C(=O)O | inactive |
| CCCc1ccc(OCC(=O)NNC(=S)NC(=O)c2ccco2)cc1 | 66 (active) |
| COc1cc(SC#N)ccc1N=Cc1c(C)[nH]n(-c2ccc(C)cc2)c1=O | inactive |
| Cc1[nH]n(-c2cccc(Cl)c2)c(=O)c1/C=N/n1c(C)nc2ccccc2c1=O | inactive |
| Cc1ccc(NC(=O)c2csc3c2CCCC3)cc1 | inactive |
| Cc1ccc(C(=O)NC23CC4CC(CC(C4)C2)C3)c(Cl)c1 | inactive |
| C=CCNC(=O)C12CC3CC(C1)CC(C(=O)NCC=C)(C3)C2 | inactive |
| COc1ccc(-c2cc(=O)oc3cc(OC(C)C(=O)NCC4CCC(C(=O)O)CC4)ccc23)cc1 (centres undefined) | inactive |
| Cc1ccc(OCC(=O)NNC(=S)NCc2ccccc2)cc1 | inactive |
| CCCn1c(C2CCCN2c2nc(-c3ccc(C)cc3)cs2)nc2cc(Cl)c(N3CCCCC3)cc21 (centres undefined) | inactive |
| COc1ccc2c(c1)OC(O)(C(F)(F)C(F)F)CC2=O (centres undefined) | 82 (active) |
| CCOc1ccc(N(CC(=O)NCCOc2ccccc2OC)S(=O)(=O)c2ccccc2)cc1 | inactive |
| CN(CCO)S(=O)(=O)c1ccc2c(c1)C(=O)c1cc(S(=O)(=O)N(C)CCO)ccc1-2 | inactive |
| Cc1ccc(C(=O)CCC(=O)N(C)CC(=O)Nc2c(Cl)cccc2Cl)cc1 | inactive |
| CCC(C)(C)NC(=O)C(c1ccc(O)cc1)N(Cc1ccco1)C(=O)CCC(=O)Nc1ccccn1 (centres undefined) | inactive |
| CNC(=O)COC(=O)c1cc(-c2ccc(OC)cc2)nc2ccccc12 | inactive |
| COc1ccc(Cl)cc1NC(=O)CNc1ccccc1F | inactive |
| COc1ccc(C(CNCC(=O)Nc2ccccc2F)N(C)C)cc1 (centres undefined) | 108 (active) |
| CNc1[nH]ncc1[N+](=O)[O-] | inactive |
| CN(C)C(CNC(=O)Cc1ccc([N+](=O)[O-])cc1)c1ccccc1 (centres undefined) | 179 (active) |
| CCc1ccccc1NC(=O)c1cc(-c2ccc3c(c2)OCO3)on1 | inactive |
| CC(NC(=O)C(C)(C)C)C(c1cccs1)N1CCN(Cc2ccccc2)CC1 (centres undefined) | inactive |

| Compound | B-score |
| --- | --- |
| O=C(Nc1cccnc1)c1cc(Cl)ccc1Cl | inactive |
| CCNc1nc(SCCOc2ccccc2)nc(N(C)C)n1 | inactive |
| CCCOC1CCCN(Cc2cn(C)nc2-c2ccccc2F)C1 (centres undefined) | inactive |
| CN(C)C(=O)N1CCNCC1 | inactive |
| CC(CN1CCCCC1)c1ccccc1 (centres undefined) | inactive |
| CCCn1c(CCNc2nc(-c3ccc(OC)cc3)cs2)nc2ccccc21 | inactive |
| Oc1c(Cl)cc(Cl)c(Cl)c1Cc1c(O)c(Cl)cc(Cl)c1Cl | 53 (active) |
| COc1ccccc1N(CC(=O)N1CCCCC1)S(=O)(=O)c1ccccc1 | 56 (active) |
| C#CCOc1ccc(/C=C2/C(=O)ON=C2C)cc1OCC | inactive |
| Cc1cc(-c2ccc(C)c(S(=O)(=O)NC(C)Cc3ccco3)c2)on1 (centres undefined) | inactive |
| CC1(C)CC(N2CCN(C(c3ccccc3)c3ccccc3)CC2)=CC(=[N+]2CCCCC2)C1 | inactive |
| CCN1/C(=C\c2ccc3ccccc3[n+]2CC)Sc2cc(C)ccc21 | 425 (active) |
| CC(=O)OC(C)C[N+](C)(C)C (centres undefined) | 57 (active) |
| O=C(NCc1ccccc1)C1=C[C@@H](c2ccccc2)C[C@@H](OCCCCO)O1 | inactive |
| O=S(=O)(Oc1ccccc1C(=S)N1CCOCC1)c1ccc(Cl)cc1 | inactive |
| O=C(NCc1cccnc1)c1cnc2ccccc2n1 | inactive |
| CC1CCCN(CCOCCOc2ccccc2-c2ccccc2)C1 (centres undefined) | 54 (active) |
| COc1cccc(-c2nc(CS(=O)(=O)CC(=O)NCCc3ccc(OC)c(OC)c3)c(C)o2)c1 | inactive |
| CCOC(=O)C1(CC2CCCCO2)CCN(Cc2nc(-c3cccs3)oc2C)CC1 (centres undefined) | 73 (active) |
| CCCC(=O)NC(C)C(c1cccs1)N1CCN(c2ccccc2)CC1 (centres undefined) | 87 (active) |
| Cc1onc(-c2c(Cl)cccc2Cl)c1C(=O)NNC(=O)c1c(-c2c(Cl)cccc2Cl)noc1C | inactive |
| COC(=O)c1cc(S(=O)(=O)NC2CCN(Cc3ccccc3)CC2)cn1C | inactive |
| O=C(CC(c1ccccc1)c1ccccc1)NCC(O)c1ccc([N+](=O)[O-])cc1 (centres undefined) | inactive |

| Compound | B-score |
| --- | --- |
| COc1ccc(-n2nc(C(=O)NCC(=O)N3CCC(C(N)=O)CC3)c3ccccc3c2=O)cc1OC | inactive |
| Cn1c(CCNS(=O)(=O)c2ccc(F)cc2)nnc1SCc1cccnc1 | inactive |
| Cc1ccc(C23CC4CC(CC(C(=O)NCC(=O)O)(C4)C2)C3)cc1 | inactive |
| CCN(CC)c1ccc2cc(C(N)=O)/c(=N\NC(=O)c3ccncc3)oc2c1 | 79 (active) |
| CCCC(C(=O)NC1CCCC1)N(C(=O)Cn1nnc(-c2ccc(C)o2)n1)c1cccc(O)c1 (centres undefined) | inactive |
| COc1ccc(/C=N/N(C)C2=NS(=O)(=O)c3ccccc32)cc1OC | inactive |
| C=CCN(C(=O)c1cc(C)cc(C)c1)C1(C(=O)Nc2ccccc2)CCN(C(C)C)CC1 | inactive |
| CO/N=C/c1cn(-c2ccc(Cl)cc2)nn1 | inactive |
| COCCCNC(=O)CNC(=O)c1nn(-c2ccc(OC)cc2)c(=O)c2ccccc12 | inactive |
| CC(C)(C)[C@H]1C=C(C(=O)NCc2ccccc2)O[C@@H](OCc2ccc(CO)cc2)C1 | 136 (active) |
| COc1cc(OC)cc(C(=O)N[C@H](C(=O)OCC(=O)NC(C)c2ccccc2)C(C)C)c1 (some centres undefined) | 64 (active) |
| COc1ccc2c(c1)SC(C)CC2=O (centres undefined) | inactive |
| O=C(CNS(=O)(=O)c1ccc(Br)s1)N1CCN(C(=O)c2ccco2)CC1 | inactive |
| O=c1c2cc(Br)ccc2nc(-c2cccc(Cl)c2)n1O | 121 (active) |
| CCC1(CC)Cc2ccccc2-c2nc(CCl)[nH]c(=O)c21 | inactive |
| COCC(=O)Nc1ccc(Br)cc1 | inactive |
| OCCC#Cc1ccc(CN2CCN(Cc3ccsc3)C(CCO)C2)cc1 (centres undefined) | inactive |
| COC(=O)CC1=NN(c2nc(C)cc(C)n2)C(=O)C1 | inactive |
| CSc1ccc(S(=O)(=O)N2CCC(C(=O)NCCc3ccccc3)CC2)cc1 | inactive |
| O=S(=O)(NCCc1ccncc1)c1ccccc1 | inactive |
| COC(=O)C1CCCCN1C(=O)c1ccc(OC2CCN(C(C)=O)CC2)c(OC)c1 (centres undefined) | inactive |
| NC(=O)CSc1nnc(NC(=O)c2ccc3ccccc3c2)s1 | inactive |
| O=C(COc1ccc(Br)cc1F)NC1CCN(Cc2ccccc2)CC1 | inactive |
